Assay [1] addresses Ribosomal protein S6 kinase alpha-2 (Homo sapiens) (UniProt Q15349). In words: Inhibition of RSK3 domain1 Lys2 labeling site in human A-375 cells at 5 uM by KiNativ Profiling analysis relative to control. The class given is cell-based. Summed up: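 Live A375 melanoma cells treated with compound at 5 or 0.5 μM, then lysed. Lysate kinases were labeled with a lysine-reactive ATP or ADP-biotin probe. Inhibition was read as protection of labeling sites from the probe.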

The test system of assay [2] is Epidermal growth factor receptor (Homo sapiens), P00533 [UNDEFINED MUTATION]. In words: Inhibition of EGFR E746-A750del mutant (unknown origin) at 1 uM by Ambit Kinomescan binding assay relative to control.
Sequence of Epidermal growth factor receptor (Homo sapiens), P00533 [UNDEFINED MUTATION] (P00533 whole entry, looked up, stated change not applied): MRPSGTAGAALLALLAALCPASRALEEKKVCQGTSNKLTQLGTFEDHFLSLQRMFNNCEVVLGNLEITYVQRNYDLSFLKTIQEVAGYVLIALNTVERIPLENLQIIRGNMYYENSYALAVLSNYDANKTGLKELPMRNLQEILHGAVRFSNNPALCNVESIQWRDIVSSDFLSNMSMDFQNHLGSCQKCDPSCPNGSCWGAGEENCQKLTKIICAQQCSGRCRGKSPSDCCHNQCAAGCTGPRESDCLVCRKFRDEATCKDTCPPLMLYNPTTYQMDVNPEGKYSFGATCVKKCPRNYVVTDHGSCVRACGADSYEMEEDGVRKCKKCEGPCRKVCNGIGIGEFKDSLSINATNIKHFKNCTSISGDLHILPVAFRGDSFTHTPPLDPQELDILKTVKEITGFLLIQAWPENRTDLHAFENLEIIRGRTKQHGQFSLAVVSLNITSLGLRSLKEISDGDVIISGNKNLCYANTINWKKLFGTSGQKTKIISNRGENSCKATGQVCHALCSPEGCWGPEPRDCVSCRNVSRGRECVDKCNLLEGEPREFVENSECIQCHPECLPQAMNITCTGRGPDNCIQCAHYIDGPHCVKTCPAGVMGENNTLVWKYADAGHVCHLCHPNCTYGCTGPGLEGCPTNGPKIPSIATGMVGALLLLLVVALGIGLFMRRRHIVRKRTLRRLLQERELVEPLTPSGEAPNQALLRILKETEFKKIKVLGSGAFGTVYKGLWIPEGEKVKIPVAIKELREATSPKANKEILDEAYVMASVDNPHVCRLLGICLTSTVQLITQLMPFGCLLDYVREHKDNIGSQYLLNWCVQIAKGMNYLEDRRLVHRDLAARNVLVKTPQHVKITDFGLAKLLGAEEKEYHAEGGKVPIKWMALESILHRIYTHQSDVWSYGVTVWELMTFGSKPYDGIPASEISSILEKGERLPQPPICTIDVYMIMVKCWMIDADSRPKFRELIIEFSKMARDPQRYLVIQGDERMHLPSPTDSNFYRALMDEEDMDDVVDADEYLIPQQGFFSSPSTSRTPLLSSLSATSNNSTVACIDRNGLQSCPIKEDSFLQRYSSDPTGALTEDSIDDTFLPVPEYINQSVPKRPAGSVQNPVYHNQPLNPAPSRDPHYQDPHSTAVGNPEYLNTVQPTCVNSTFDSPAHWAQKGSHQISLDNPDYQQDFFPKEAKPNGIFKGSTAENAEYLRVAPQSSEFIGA
Assay [3] has as its target Cyclin-dependent kinase 13 (Homo sapiens) (UniProt Q14004). In words: Inhibition of CDC2L5 (unknown origin) at 1 uM by Ambit Kinomescan binding assay relative to control.
In assay [4] the target is T1, Ephrin type-B receptor 2 (Homo sapiens) (UniProt P29323).
T1 sequence (whole entry): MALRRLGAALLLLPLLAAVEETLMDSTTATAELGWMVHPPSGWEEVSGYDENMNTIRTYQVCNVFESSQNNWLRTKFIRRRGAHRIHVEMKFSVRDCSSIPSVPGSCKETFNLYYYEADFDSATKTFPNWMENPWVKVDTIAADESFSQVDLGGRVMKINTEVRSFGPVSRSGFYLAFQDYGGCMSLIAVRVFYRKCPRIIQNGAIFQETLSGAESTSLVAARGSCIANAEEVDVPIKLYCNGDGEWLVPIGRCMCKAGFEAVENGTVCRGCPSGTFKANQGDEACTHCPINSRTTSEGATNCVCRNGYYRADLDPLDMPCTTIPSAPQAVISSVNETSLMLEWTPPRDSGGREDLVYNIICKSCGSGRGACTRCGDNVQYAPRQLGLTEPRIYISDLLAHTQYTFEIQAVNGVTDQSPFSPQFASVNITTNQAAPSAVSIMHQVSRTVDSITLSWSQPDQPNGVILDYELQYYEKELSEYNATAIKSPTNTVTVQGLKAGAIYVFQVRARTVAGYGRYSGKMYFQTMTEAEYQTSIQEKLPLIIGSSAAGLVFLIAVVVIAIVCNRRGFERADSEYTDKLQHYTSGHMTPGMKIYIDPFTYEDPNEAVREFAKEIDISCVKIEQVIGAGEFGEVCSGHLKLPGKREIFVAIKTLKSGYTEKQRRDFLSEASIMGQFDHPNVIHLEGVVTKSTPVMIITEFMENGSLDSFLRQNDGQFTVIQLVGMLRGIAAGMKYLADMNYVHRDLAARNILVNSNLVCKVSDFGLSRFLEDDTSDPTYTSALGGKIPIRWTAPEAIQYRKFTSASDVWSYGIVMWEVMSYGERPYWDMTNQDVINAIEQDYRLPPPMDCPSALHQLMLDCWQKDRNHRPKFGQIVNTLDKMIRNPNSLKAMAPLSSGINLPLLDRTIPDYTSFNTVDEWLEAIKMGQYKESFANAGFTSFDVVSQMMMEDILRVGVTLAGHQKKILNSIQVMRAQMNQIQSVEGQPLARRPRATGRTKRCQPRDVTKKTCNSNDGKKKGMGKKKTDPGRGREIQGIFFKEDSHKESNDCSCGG
In words: Inhibition of EPHB2 (unknown origin) at 1 uM by Ambit Kinomescan binding assay relative to control.

In assay [5] the target is DNA-PK/Ku70/Ku85 (Homo sapiens) (UniProt P78527+P12956+P13010). In words: Inhibition of DNAPK ATP labeling site harbouring GHDEREHPFLVKGGEDLR in human A-375 cells at 0.05 uM by KiNativ Profiling analysis relative to control. The format is cell-based.
For assay [6], the target named is T2, Receptor-interacting serine/threonine-protein kinase 4 (Homo sapiens) (UniProt P57078).
T2 sequence (whole entry): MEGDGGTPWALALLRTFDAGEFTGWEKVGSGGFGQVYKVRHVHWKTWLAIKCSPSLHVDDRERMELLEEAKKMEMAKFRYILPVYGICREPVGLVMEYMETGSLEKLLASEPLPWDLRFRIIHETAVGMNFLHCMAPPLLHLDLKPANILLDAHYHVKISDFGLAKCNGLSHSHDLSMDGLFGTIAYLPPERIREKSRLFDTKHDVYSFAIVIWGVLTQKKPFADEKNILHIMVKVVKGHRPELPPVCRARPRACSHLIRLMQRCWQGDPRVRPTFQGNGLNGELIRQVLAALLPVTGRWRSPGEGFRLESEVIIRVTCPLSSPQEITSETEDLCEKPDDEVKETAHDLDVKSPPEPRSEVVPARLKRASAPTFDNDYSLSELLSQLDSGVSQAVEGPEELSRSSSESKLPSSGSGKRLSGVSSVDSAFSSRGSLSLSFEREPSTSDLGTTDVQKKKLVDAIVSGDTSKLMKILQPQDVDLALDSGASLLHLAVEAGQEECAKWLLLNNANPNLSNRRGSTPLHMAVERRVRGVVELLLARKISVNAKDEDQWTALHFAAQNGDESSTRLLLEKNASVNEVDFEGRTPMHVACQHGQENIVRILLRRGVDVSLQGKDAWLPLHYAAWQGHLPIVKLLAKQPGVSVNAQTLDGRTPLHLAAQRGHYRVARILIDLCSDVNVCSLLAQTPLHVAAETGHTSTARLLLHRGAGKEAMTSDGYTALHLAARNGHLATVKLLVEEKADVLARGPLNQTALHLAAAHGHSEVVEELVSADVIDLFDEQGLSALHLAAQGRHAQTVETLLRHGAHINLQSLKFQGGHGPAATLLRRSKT
In words: Inhibition of ANKRD3 Lys1 labeling site in human A-375 cells at 5 uM by KiNativ Profiling analysis relative to control. The format is cell-based.

For assay [7], the target named is Tyrosine-protein kinase Fyn (Homo sapiens) (UniProt P06241). In words: Inhibition of FYN (unknown origin) at 10 uM by Ambit Kinomescan binding assay relative to control; values are per cent of control.
Sequence of Tyrosine-protein kinase Fyn (Homo sapiens) (P06241 2-537 limits assumed): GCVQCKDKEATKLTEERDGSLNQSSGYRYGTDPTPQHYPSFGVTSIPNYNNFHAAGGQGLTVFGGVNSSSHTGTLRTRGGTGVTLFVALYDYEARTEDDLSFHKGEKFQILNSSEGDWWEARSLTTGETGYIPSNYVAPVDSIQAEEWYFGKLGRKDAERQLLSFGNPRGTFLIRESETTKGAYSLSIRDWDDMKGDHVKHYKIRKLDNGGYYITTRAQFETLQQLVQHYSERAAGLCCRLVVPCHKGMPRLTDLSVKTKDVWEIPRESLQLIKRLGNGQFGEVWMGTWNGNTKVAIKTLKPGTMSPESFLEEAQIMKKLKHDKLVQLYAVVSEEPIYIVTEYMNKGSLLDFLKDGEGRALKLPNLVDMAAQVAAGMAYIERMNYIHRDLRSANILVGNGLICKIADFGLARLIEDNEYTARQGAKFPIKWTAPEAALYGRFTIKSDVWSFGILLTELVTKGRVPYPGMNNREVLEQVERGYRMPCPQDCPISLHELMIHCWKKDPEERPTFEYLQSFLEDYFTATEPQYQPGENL
Assay [8] concerns the target Serine/threonine-protein kinase 25 (Homo sapiens) (UniProt O00506). In words: Inhibition of YSK1 ATP labeling site in human Huh-7 cells at 1 uM by KiNativ Profiling analysis relative to control. The class given is cell-based.
For assay [9], the target named is Misshapen-like kinase 1 (Homo sapiens) (UniProt Q8N4C8). In words: Inhibition of ZC3/MINK Lys2 labeling site in human Huh-7 cells at 1 uM by KiNativ Profiling analysis relative to control. The class given is cell-based.

Molecules are shown by their SMILES.

Sequence of Serine/threonine-protein kinase 25 (Homo sapiens) (O00506 whole entry, looked up): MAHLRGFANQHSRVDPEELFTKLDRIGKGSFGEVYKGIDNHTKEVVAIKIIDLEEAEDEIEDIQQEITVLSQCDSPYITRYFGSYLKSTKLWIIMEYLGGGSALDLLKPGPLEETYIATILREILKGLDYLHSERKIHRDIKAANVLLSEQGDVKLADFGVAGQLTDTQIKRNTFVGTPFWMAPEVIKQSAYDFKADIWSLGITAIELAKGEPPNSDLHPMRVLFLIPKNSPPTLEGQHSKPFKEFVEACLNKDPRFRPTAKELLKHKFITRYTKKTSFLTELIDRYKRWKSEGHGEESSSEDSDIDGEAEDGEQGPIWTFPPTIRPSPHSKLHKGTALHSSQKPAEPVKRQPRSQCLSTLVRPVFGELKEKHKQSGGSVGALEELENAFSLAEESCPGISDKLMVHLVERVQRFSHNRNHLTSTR
Sequence of Cyclin-dependent kinase 13 (Homo sapiens) (Q14004 whole entry, looked up): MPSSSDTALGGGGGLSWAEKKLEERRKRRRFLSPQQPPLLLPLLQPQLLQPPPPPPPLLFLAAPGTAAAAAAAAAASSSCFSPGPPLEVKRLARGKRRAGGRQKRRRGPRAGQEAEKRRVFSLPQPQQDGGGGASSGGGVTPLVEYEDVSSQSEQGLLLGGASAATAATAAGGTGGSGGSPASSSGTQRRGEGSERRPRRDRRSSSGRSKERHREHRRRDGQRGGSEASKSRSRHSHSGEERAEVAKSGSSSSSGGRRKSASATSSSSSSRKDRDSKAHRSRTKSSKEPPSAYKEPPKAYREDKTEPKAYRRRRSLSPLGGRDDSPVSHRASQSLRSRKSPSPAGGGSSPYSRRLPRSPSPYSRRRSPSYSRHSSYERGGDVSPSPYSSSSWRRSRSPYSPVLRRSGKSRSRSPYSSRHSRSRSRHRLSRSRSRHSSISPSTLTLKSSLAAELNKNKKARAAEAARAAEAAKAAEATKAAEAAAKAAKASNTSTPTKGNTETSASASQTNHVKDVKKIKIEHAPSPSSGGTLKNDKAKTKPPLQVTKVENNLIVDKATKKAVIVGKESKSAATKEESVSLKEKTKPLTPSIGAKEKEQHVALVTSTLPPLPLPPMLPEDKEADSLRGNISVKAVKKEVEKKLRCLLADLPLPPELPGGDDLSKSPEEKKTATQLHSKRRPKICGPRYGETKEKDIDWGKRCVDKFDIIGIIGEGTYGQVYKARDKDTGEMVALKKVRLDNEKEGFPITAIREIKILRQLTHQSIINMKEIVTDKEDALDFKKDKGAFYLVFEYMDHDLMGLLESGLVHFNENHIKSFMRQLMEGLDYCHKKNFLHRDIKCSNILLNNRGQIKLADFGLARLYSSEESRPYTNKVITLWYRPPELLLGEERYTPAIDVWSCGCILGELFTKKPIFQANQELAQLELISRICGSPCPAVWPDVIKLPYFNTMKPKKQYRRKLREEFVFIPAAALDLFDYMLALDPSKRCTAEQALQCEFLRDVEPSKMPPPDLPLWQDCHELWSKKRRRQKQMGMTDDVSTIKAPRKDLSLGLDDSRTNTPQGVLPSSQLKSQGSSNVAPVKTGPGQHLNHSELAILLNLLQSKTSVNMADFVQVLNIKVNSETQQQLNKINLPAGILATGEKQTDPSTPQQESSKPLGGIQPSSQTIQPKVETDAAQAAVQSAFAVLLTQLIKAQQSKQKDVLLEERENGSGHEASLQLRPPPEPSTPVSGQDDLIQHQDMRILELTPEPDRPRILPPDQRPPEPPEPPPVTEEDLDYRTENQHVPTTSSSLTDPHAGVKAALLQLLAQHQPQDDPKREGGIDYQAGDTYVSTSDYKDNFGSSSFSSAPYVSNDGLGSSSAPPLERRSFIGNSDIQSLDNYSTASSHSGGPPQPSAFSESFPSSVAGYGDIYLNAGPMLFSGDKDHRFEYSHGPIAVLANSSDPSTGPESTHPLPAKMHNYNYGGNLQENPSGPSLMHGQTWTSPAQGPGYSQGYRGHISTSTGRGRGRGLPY
Sequence of Ribosomal protein S6 kinase alpha-2 (Homo sapiens) (Q15349 whole entry, the tested form may be a part): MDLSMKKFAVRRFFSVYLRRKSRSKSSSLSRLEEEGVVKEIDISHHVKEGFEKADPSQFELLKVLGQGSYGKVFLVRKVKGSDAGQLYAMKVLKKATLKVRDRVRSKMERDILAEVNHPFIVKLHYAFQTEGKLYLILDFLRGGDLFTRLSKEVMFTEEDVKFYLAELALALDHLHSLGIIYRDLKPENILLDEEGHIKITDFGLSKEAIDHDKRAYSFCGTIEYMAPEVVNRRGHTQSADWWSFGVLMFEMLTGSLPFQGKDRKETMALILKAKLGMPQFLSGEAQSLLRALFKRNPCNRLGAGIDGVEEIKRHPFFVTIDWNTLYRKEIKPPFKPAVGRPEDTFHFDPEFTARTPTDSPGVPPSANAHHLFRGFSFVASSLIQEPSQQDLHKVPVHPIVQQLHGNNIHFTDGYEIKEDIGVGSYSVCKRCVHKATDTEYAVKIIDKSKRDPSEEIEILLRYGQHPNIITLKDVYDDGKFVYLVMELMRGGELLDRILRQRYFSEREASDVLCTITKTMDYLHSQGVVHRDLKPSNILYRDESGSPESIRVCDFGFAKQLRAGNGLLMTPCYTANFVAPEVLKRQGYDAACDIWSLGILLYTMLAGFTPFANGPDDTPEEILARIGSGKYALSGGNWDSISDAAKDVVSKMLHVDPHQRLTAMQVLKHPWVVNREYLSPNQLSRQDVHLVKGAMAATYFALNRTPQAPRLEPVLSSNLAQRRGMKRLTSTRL

For the molecule `CCN1CCN(Cc2ccc(NC(=O)c3ccc(C)c(/C=C/c4cnc5[nH]ccc5c4OC)c3)cc2C(F)(F)F)CC1`, the inhibition in [1] is 16.5%; in assay [2], 0.7%; in [3], 100%; in assay [4], 5.8%; in [5], 21.3%; in assay [6] it was 17%.
With `CCN1CCN(Cc2ccc(NC(=O)c3ccc(C)c(Oc4ccnc5[nH]ccc45)c3)cc2C(F)(F)F)CC1`, in assay [7], the percent of control amounted to 1.6%. In assay [8], this molecule showed an inhibition of 18%.
For `CNc1cc(Oc2cc(C(=O)Nc3cc(N4CCN(C)CC4)cc(C(F)(F)F)c3)ccc2C)ncn1`, in [9], the inhibition came to 9.7%.
